{"data": "Results pooled from the literature", "target": "Ephrin type-B receptor 4 (EPHB4, Homo sapiens, UniProt P54760)", "Residues used in one study (P54760 16-987)": "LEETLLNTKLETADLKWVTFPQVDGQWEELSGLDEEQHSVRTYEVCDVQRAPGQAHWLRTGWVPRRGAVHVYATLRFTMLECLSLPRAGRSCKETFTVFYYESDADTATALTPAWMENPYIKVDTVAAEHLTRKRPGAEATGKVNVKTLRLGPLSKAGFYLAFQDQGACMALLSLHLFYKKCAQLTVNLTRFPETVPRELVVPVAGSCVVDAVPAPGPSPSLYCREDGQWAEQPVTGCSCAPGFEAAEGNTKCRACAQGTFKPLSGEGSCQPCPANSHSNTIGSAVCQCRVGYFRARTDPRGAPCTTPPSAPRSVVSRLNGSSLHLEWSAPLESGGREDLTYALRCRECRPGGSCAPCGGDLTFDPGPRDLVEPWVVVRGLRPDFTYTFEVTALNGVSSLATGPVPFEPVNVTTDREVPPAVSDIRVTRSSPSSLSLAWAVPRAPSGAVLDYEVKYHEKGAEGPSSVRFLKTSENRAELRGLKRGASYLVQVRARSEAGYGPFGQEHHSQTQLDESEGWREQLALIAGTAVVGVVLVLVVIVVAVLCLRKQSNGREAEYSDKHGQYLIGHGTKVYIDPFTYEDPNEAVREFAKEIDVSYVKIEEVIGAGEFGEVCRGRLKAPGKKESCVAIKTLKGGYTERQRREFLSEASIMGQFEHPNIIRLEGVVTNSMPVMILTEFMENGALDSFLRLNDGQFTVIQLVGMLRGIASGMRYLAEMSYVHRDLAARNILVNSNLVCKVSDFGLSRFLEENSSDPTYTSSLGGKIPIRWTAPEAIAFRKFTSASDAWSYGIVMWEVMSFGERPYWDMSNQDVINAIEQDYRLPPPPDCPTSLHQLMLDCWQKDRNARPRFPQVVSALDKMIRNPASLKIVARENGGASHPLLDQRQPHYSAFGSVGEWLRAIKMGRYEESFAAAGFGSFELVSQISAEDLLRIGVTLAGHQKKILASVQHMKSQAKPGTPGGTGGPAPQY"}
{"SMILES": "CN(C)CC#Cc1ccc(OCCCc2sc(N3CCc4cccc(C(=O)Nc5nc6ccccc6s5)c4C3)nc2C(=O)O)c(F)c1", "observed": "cell-free assay", "technique": "competition with immobilised ligand", "tested at": "1 µM", "quantity": "remaining binding", "value": "100%"}
{"SMILES": "COc1cc(Cl)c(C(=O)N[C@@H](CN[C@H]2CC[C@@H](N)CC2)Cc2ccc(C#N)cc2)cc1-c1ccc(CN[C@H](C)c2ccc(C)cc2)o1", "observed": "enzyme activity", "action": "inhibitor", "tested at": "1 µM", "quantity": "remaining activity", "value": "91%"}
{"SMILES": "O=C(Nc1cnn(-c2csc(C(=O)NC3COC3)c2)c1)Nc1ccccc1Cl", "observed": "enzyme activity", "action": "inhibitor", "tested at": "5 µM", "quantity": "remaining activity", "value": "97.8%"}
{"SMILES": "COc1cc2ncnc(Nc3ccc(Oc4ccccc4)c(C)c3C)c2cc1OC", "observed": "enzyme activity", "action": "inhibitor", "tested at": "1 µM", "quantity": "inhibition", "value": "3%"}
{"SMILES": "CS(=O)(=O)N1CCCC(NC(=O)[C@H](CCC2CCCCC2)NC(=O)c2ccc(CNc3ncnc4c3nnn4-c3ccccc3)cc2)C1 (some centres unmarked)", "observed": "cell-free assay", "technique": "competition with immobilised ligand", "tested at": "0.1 µM", "quantity": "remaining binding", "value": "96%"}
{"SMILES": "Oc1ccc(-c2nc(-c3ccncc3)c(-c3ccc(F)cc3)[nH]2)cc1", "observed": "cell-free assay", "tested at": "0.5 µM", "quantity": "remaining signal", "value": "89%"}
{"SMILES": "CSc1cccnc1N1CCN(Cc2nc3ccccc3[nH]2)CC1", "observed": "cell-free assay", "technique": "competition with immobilised ligand", "tested at": "1 µM", "quantity": "remaining binding", "value": "100%"}
{"SMILES": "Cc1[nH]c(/C=C2\\C(=O)Nc3ccc(F)cc32)c(C)c1C(=O)N[C@H]1CCN(C(=O)N(C)C)C1", "observed": "enzyme activity", "action": "inhibitor", "tested at": "1 µM", "quantity": "remaining activity", "value": "101%"}
{"SMILES": "O=C1Nc2ccc(Cl)cc2C1=Cc1cc(Cl)c(O)c(Cl)c1", "observed": "cell-free assay", "tested at": "0.5 µM", "quantity": "remaining signal", "value": "100%"}
{"SMILES": "Cc1ccc(C(=O)NCc2ccsc2)cc1C#Cc1cn(C(C)C)c2ncnc(N)c12", "observed": "enzyme activity", "action": "inhibitor", "tested at": "1 µM", "quantity": "activity vs control", "value": "28%"}
{"SMILES": "CNCc1ccc(-c2cc(-c3nc(-c4ccc(S(=O)(=O)C(C)C)cc4)cnc3N)on2)cc1", "observed": "enzyme activity", "action": "inhibitor", "tested at": "2 µM", "quantity": "inhibition", "value": "10%"}
{"SMILES": "Nc1ncnc2occ(-c3ccc(NC(=O)Nc4cc(C(F)(F)F)ccc4F)cc3)c12", "observed": "cell-free assay", "tested at": "20 µM", "quantity": "remaining signal", "value": "0%"}
{"SMILES": "Nc1cnc(N2CCc3cc(S(=O)(=O)Nc4c(F)cc(Cl)cc4F)cc(N4CCCC4=O)c32)nc1", "observed": "cell-free assay", "technique": "competition with immobilised ligand", "tested at": "1 µM", "quantity": "remaining binding", "value": "100%"}
{"SMILES": "CCCCNc1ncc2c(-c3ccc(F)cc3)nn(C[C@H]3CC[C@H](N)CC3)c2n1", "observed": "target engagement in cells", "action": "inhibitor", "technique": "chemoproteomics", "tested at": "20 mM", "quantity": "inhibition", "value": "97.5%"}
{"SMILES": "COc1cc(Nc2cnc(C#N)c(O[C@H](C)CN(C)C)n2)ncc1-c1cnn(C)c1", "observed": "enzyme activity", "action": "inhibitor", "technique": "radiometric", "tested at": "10 µM", "quantity": "remaining activity", "value": "88%"}
{"SMILES": "Cc1cc(NC(=O)c2cccc(S(F)(F)(F)(F)F)c2)cc(-n2ccn3nc(-c4cccnc4)cc23)c1", "observed": "cell-free assay", "technique": "competition with immobilised ligand", "tested at": "1 µM", "quantity": "remaining binding", "value": "100%"}
{"SMILES": "O=C1NC(=O)c2cc(Nc3ccc(F)cc3)c(Nc3ccc(F)cc3)cc21", "observed": "cell-free assay", "tested at": "0.5 µM", "quantity": "remaining signal", "value": "108%"}
{"SMILES": "Cc1cc(NC(=O)c2cccc3cc(-c4cccc5[nH]nc(N)c45)ccc23)ccc1F", "observed": "enzyme activity", "action": "inhibitor", "tested at": "0.1 µM", "quantity": "activity vs control", "value": "109%"}
{"SMILES": "CN([C@@H]1CCc2c(CC(=O)O)c3cc(S(C)(=O)=O)ccc3n2C1)S(=O)(=O)c1ccc(F)cc1", "observed": "cell-free assay", "technique": "competition with immobilised ligand", "tested at": "1 µM", "quantity": "remaining binding", "value": "95%"}
{"SMILES": "FC(F)c1nc2ccccc2n1-c1nc(N2CCOCC2)nc(N2CCOCC2)n1", "observed": "enzyme activity", "action": "inhibitor", "tested at": "10 µM", "quantity": "remaining activity", "value": "105%"}
{"SMILES": "COc1cccc2c(NCc3ccccc3)nc(-n3c(N)nc4ccccc43)nc12", "observed": "target engagement in cells", "action": "inhibitor", "technique": "chemoproteomics", "tested at": "20 mM", "quantity": "inhibition", "value": "-8.8%"}
{"SMILES": "Oc1cccc(-c2nc(N3CCOCC3)c3oc4ncccc4c3n2)c1", "observed": "enzyme activity", "action": "inhibitor", "tested at": "10 µM", "quantity": "remaining activity", "value": "86%"}
{"SMILES": "CCN(CC)c1ccc(C2=NNC(=O)CC2C)cc1[N+](=O)[O-] (centres unmarked)", "observed": "enzyme activity", "action": "inhibitor", "tested at": "10 µM", "quantity": "remaining activity", "value": "100%"}
{"SMILES": "N#Cc1ccc(Nc2ccc3[nH]c(=O)[nH]c3c2)c(Cl)c1", "observed": "cell-free assay", "technique": "competition with immobilised ligand", "tested at": "1 µM", "quantity": "remaining binding", "value": "98%"}
{"SMILES": "CNC(=O)c1cc2c(Oc3ccc(NC(=O)C4(C(=O)Nc5ccc(F)cc5)CC4)cc3)ccnc2cc1OC", "observed": "enzyme activity", "action": "inhibitor", "technique": "radiometric", "tested at": "1 µM", "quantity": "inhibition", "value": "83%"}
{"SMILES": "CC(=O)Nc1c(C(C)=O)c(=O)n(C)c2nc(-c3ccc(Cl)cc3Cl)c(-c3ccc(Cl)cc3)cc12", "observed": "cell-free assay", "technique": "competition with immobilised ligand", "tested at": "1 µM", "quantity": "remaining binding", "value": "100%"}
{"SMILES": "CC(C)(C)c1nc2c(s1)c1nc(N)ncc1c1ccc(NS(=O)(=O)c3c(F)cccc3F)c(F)c12", "observed": "enzyme activity", "action": "inhibitor", "technique": "radiometric", "tested at": "1 µM", "quantity": "remaining activity", "value": "93%"}
{"SMILES": "Cc1ccc(Nc2nccc(N(C)c3ccc4c(C)n(C)nc4c3)n2)cc1S(N)(=O)=O", "observed": "cell-free assay", "tested at": "0.5 µM", "quantity": "remaining signal", "value": "93.8%"}
{"SMILES": "Cc1cnc(NC2CCOCC2)nc1-n1cnc(C(=O)NC(CN)c2cc(F)cc(Cl)c2)c1 (centres unmarked)", "observed": "enzyme activity", "action": "inhibitor", "technique": "radiometric", "tested at": "1 µM", "quantity": "remaining activity", "value": "89%"}
